Laboratory results published in ChEMBL document CHEMBL4808178 (J Med Chem, 2021).
The source made the active and inactive calls. No cut-off for these calls is given here.

Columns and labels:
[1] = target: T1, Dual specificity protein kinase CLK2 (Homo sapiens, UniProt P49760); assay: Inhibition of human CLK2 incubated for 2 hrs
Target sequence in this assay (P49760 whole entry): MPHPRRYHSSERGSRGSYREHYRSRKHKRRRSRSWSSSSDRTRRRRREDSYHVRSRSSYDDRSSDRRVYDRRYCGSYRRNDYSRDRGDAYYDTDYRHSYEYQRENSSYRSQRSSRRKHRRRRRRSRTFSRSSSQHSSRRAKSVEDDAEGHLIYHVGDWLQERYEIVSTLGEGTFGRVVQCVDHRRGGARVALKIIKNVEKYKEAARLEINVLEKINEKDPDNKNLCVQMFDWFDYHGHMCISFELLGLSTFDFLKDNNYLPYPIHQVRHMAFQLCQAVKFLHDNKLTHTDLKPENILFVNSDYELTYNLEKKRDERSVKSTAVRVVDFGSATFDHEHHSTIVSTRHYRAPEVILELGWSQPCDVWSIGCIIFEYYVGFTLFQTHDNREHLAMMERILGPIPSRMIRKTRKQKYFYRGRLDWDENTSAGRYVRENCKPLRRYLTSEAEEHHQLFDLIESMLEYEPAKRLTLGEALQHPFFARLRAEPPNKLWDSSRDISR

[2] = target: T1, Dual specificity protein kinase CLK2; assay: Inhibition of CLK2 (unknown origin) assessed as residual activity at 1 uM relative to control
In short: (§1)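 Single-concentration screen at 1 μmol/L against a panel of 208 kinases, run as a commercial service; activity expressed relative to control.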
Target sequence in this assay (P49760 whole entry, looked up): as the sequence (P49760 whole entry) above

[3] = target: Epidermal growth factor receptor (Homo sapiens) (UniProt P00533); assay: Inhibition of EGFR (unknown origin) assessed as residual activity at 1 uM relative to control; in short: as §1
Epidermal growth factor receptor (Homo sapiens), sequence (P00533 whole entry): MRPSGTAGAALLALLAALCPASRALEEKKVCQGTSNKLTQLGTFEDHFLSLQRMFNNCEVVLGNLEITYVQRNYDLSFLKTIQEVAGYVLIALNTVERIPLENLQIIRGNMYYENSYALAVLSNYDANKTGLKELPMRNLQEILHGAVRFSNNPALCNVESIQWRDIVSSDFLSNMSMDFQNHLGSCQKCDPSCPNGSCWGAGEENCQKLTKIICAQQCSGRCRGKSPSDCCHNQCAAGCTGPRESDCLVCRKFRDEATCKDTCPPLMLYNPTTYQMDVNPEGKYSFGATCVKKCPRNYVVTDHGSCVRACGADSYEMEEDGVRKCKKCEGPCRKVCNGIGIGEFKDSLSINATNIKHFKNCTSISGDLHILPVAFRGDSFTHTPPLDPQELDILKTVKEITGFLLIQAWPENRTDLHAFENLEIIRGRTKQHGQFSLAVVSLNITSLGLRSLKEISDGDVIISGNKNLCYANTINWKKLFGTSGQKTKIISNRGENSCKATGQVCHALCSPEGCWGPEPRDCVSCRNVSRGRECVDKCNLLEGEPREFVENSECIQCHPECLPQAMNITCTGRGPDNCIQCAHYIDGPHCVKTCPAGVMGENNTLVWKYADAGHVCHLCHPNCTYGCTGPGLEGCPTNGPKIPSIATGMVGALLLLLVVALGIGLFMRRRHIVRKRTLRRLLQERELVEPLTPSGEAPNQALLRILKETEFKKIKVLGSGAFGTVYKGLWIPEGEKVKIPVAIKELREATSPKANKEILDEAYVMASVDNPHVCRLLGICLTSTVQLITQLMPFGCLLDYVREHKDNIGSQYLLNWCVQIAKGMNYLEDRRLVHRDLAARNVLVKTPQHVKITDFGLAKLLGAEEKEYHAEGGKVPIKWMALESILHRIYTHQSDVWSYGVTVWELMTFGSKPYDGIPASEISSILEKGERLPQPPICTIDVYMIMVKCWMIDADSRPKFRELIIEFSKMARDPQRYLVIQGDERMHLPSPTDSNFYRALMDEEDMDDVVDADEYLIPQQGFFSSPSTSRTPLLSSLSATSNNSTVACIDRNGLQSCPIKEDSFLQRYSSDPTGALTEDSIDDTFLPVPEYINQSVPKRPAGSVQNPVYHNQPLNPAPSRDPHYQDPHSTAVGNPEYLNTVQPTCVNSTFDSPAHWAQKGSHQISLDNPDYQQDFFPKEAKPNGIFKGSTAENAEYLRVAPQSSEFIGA

[4] = target: T2, Ephrin type-A receptor 1 (Homo sapiens) (UniProt P21709); assay: Inhibition of EPHA1 (unknown origin) assessed as residual activity at 1 uM relative to control; in short: as §1
T2 sequence (whole entry): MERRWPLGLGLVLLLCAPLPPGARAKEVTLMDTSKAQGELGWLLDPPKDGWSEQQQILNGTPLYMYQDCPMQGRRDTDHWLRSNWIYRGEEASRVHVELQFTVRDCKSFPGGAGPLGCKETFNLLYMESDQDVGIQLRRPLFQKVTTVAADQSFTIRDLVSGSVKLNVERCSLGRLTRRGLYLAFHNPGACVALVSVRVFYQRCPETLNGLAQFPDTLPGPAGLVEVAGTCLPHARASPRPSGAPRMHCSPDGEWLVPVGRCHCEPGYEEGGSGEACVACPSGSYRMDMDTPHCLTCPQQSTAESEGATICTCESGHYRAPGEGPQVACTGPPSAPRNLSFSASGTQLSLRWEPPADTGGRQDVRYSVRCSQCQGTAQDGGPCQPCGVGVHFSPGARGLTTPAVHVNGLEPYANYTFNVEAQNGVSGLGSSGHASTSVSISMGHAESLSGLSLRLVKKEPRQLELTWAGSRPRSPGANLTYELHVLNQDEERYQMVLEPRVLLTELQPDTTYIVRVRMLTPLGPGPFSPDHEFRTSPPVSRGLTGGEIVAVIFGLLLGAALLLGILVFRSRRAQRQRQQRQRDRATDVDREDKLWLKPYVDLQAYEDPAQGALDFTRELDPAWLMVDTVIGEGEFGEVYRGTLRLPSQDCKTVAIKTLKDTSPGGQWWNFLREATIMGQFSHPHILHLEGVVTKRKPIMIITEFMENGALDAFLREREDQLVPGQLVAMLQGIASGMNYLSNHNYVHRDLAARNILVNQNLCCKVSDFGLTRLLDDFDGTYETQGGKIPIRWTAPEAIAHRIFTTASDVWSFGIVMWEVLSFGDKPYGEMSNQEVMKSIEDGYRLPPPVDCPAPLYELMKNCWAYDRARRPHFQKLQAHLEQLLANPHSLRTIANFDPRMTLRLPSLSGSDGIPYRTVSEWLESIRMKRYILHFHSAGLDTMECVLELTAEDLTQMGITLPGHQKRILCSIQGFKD

[5] = tested on: MCF7; assay: Cytotoxicity against human MCF7 cells assessed as reduction in cell viability incubated for 72 hrs by MTT assay; assay type: functional, cell-based; conditions: MCF7, 72 h
In short: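 About 5 × 10³ cells/well, seeded overnight at 37 °C, 5% CO₂, in DMEM or RPMI-1640 with 10% FBS and antibiotics. DMSO-dissolved compounds diluted in medium, exposure 72 h.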

[6] = target: T3, Aldehyde dehydrogenase 1A1 (Homo sapiens) (UniProt P00352); assay: Inhibition of ALDH1A1 in human HCT116 cells at 20 uM after 24 hrs by aldefluor staining based fluorescence analysis; assay type: cell-based; conditions: HCT-116
T3 sequence (whole entry): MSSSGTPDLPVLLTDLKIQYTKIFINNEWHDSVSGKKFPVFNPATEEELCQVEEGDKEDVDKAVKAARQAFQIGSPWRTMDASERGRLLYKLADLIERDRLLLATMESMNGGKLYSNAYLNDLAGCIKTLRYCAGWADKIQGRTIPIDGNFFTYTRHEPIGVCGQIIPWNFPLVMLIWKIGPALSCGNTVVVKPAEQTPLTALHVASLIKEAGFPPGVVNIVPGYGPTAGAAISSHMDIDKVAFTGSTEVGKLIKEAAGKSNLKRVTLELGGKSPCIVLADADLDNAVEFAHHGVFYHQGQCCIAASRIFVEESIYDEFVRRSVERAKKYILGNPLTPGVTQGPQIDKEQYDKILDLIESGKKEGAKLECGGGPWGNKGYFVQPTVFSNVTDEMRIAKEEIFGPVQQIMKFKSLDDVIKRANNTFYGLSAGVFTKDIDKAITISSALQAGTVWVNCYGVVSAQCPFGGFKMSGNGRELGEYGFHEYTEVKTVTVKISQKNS
In short: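 HCT-116 cells, 2 × 10⁵/well, grown overnight at 37 °C, 5% CO₂, then treated 24 h (vehicle DMSO). Aldefluor staining read in FITC channel by FACS for proportion of ALDH⁺ cells; DEAB-pretreated cells set baseline fluorescence.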

[7] = tested on: HCT-116; assay: Effect on Wnt/beta-Catenin signaling in human HCT116 cells assessed as reduction in c-Myc mRNA level at 20 uM after 24 hrs by RT-qPCR analysis; assay type: functional, cell-based
In short: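 HCT-116 cells treated 24 h; total RNA by TRIZOL, one-step RT-qPCR: 55 °C 10 min, 95 °C 1 min, then 39 cycles of 95 °C 10 s and 60 °C 30 s, with melting-curve and no-template controls. β-Actin as internal standard; relative expression by 2^−ΔΔCt, mean ± SD (n = 3).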

[8] = tested on: HCT-116; assay: Effect on Wnt/beta-Catenin signaling in human HCT116 cells assessed as upregulation of DKK1 protein level after 24 hrs by Western blotting analysis; assay type: functional, cell-based; conditions: dose 5-20 µM
In short: (§2)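 HCT-116 cells at 2 × 10⁵ cells/mL in DMEM/10% FBS, grown 12 h at 37 °C, then treated 24 h (vehicle DMSO). Lysates quantified by BCA, run on 10% SDS-PAGE, PVDF transfer, blocked in 5% milk/TBST, primary antibodies 4 °C overnight, HRP secondary 2 h, chemiluminescent detection; normalized to β-actin, n = 3.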

[9] = tested on: HCT-116; assay: Induction of apoptosis in human HCT116 cells assessed as necrotic cells at 10 uM after 24 hrs by annexin V-FITC/propidium iodide staining based flow cytometry (reference value: 5.6%); assay type: functional
[10] = tested on: HCT-116; assay: Induction of apoptosis in human HCT116 cells assessed as viable cells at 20 uM after 24 hrs by annexin V-FITC/propidium iodide staining based flow cytometry (reference value: 88.3%); assay type: functional; conditions: read-out: Activity
[11] = tested on: HCT-116; assay: Induction of apoptosis in human HCT116 cells assessed as upregulation of cleaved caspase 3 level at 20 uM incubated for 24 hrs by Western blot analysis; assay type: functional, cell-based; in short: as §2
[12] = MRT(0 to t) in Sprague-Dawley rat at 25 mg/kg, po measured up to 48 hrs by LC-MS/MS analysis; assay type: ADME, organism-based; conditions: in vivo
In short: (§3)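 Overnight-fasted male SD rats (250−270 g, n = 3/group), single oral 25 mg/kg in 5% CMC-Na (reference sodium salt in phosphate buffer); plasma at 0.25–48 h (12 timepoints), stored −40 °C; LC−MS/MS with internal-standard calibration 3–3000 ng/mL; parameters fitted by model.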

[13] = MRT(0 to infinity) in Sprague-Dawley rat at 25 mg/kg, po measured up to 48 hrs by LC-MS/MS analysis; assay type: ADME, organism-based; conditions: in vivo; in short: as §3

IC50 [1]: 0.0327 µM | Activity [2]: 22.1% | Activity [3]: 34.1% | Activity [4]: 45.2% | inhibition [6]: 96% | MRT last at 48 h [12]: 6.21 h | MRT inf [13]: 6.26 h
SMILES: O=C(NCCO)c1ccc2c(c1)nc(Nc1cccc(Cl)c1)c1ccncc12
IC50 [5]: 7.5 µM | Activity [7]: Active | Activity [8]: Dose-Dependent Effect | Activity [9]: 7.6% | viability at 20 µM [10]: 36% | Activity [11]: Active
